The results in this text go back to ChEMBL document CHEMBL1144143, “Phenolic glycosides from Dirca palustris” (J Nat Prod, 1999).

Activity calls are given as the source filed them. No cut-off for these calls is given here.

Series [1] is described as follows: Antioxidation activity assessed as inhibition of peroxidation of liposome at 1.80 ug/mL. The conditions noted are these: artificial membrane. Format: physicochemical. In outline:
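Large unilamellar liposomes (100 nm extrusion) of 1-stearoyl-2-linoleoyl phosphatidylcholine carrying a phenylhexatrienyl-phenylpropionic acid fluorescent probe, in Chelex-treated HEPES pH 7.0 with NaCl. Test compound added in DMSO. Peroxidation started with FeCl2 (20 µM Fe2+ final) at 23 °C. Fluorescence (excitation 384 nm) read every 3 min for 21 min; the fall in relative intensity gives the peroxidation rate.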

A short description of series [2]: Inhibition of insect cell COX2 at 200 ug/mL. A digest of the protocol:
(§1)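 COX-II was an insect cell lysate preparation, diluted in Tris at pH 7.0 to about 1.5 mg protein/mL. O2 uptake was measured at 37 °C by oxygen electrode. Mixture: 0.1 M Tris at pH 7.0, phenol, hemoglobin and 100 µmol arachidonic acid. Compound was added in DMSO, and the reaction was started by adding enzyme protein.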

Series [3] is described as follows: Antioxidation activity assessed as inhibition of peroxidation of liposome at 60 ug/mL. Format: physicochemical. The conditions noted are these: artificial membrane. A digest of the protocol: (§2)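 Fe2+-initiated peroxidation of large unilamellar liposomes made from 1-stearoyl-2-linoleoyl-phosphocholine with the fluorescent probe 3-[p-(6-phenyl)-1,3,5-hexatrienyl]phenylpropionic acid. Liposomes were extruded through a 100 nm membrane. The assay used Chelex-treated HEPES buffer at pH 7.0 with NaCl, at 23 °C, with test agent in DMSO. Reaction was started with 20 µM FeCl2 (final). Fluorescence (excitation 384 nm) was read every 3 min for 21 min. Positive controls were at 10 µM final.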

Series [4] addresses T1, Prostaglandin G/H synthase 1 (Ovis aries) (UniProt P05979).
T1 sequence (whole entry): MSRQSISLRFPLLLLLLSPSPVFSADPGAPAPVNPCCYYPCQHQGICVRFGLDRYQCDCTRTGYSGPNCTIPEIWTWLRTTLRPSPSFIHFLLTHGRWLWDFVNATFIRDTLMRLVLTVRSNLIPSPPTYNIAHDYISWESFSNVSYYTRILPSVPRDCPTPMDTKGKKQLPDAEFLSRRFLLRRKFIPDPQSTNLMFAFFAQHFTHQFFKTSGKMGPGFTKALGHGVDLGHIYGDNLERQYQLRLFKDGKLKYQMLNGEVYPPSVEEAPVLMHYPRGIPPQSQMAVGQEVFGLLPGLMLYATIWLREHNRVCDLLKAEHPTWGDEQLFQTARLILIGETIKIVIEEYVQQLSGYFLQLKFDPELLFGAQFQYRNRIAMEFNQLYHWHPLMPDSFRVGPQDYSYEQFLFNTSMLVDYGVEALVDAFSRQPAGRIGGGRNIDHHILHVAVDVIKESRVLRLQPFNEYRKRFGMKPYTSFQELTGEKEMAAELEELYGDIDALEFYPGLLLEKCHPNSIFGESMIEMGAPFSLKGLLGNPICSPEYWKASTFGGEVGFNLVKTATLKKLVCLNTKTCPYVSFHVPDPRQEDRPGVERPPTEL
The experiment in a line: Inhibition of sheep COX1. In outline:
(§3)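 COX-I. Initial rate of O2 uptake measured at 37 °C with an oxygen electrode. Mixture: 0.1 M Tris at pH 7.0, 1 mmol phenol, 85 µg hemoglobin and 100 µmol arachidonic acid. Compound was added in DMSO, with a DMSO-only control. Reaction was started with 5-25 µg microsomal protein. Results are expressed as % inhibition.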

Series [5] has as its target T1, Prostaglandin G/H synthase 1 (Ovis aries). The conditions noted are these: 180 ug/mL.
The target is the same in series [6]. Particulars: 2.52 ug/mL.
Series [7] in a line: Antioxidation activity assessed as inhibition of peroxidation of liposome at 4.31 ug/mL. Format: physicochemical. The conditions noted are these: artificial membrane. In outline:
as §2

A short description of series [8]: Antioxidation activity assessed as inhibition of peroxidation of liposome at 2.20 ug/mL. Particulars: artificial membrane. In kind it is physicochemical. In outline:
as §2

In series [9] the target is T1, Prostaglandin G/H synthase 1 (Ovis aries). The experiment in a line: Inhibition of sheep COX1 at 125 ug/mL. In outline:
as §3

Series [10] in a line: Inhibition of insect cell COX2 at 125 ug/mL. A digest of the protocol:
as §1

The nature of series [11]: Antioxidation activity assessed as inhibition of peroxidation of liposome. Format: physicochemical. Particulars: artificial membrane. A digest of the protocol: as §2
Series [12] addresses T1, Prostaglandin G/H synthase 1 (Ovis aries). The conditions noted are these: 2.06 ug/mL.
Series [13] has the same target. Kind of series: Inhibition of sheep COX1 at 200 ug/mL. In outline: as §3
Series [14] can be described thus: Antioxidation activity assessed as inhibition of peroxidation of liposome at 1.66 ug/mL. Format: physicochemical. Particulars: artificial membrane. A digest of the protocol: as §2

`COc1ccc(O)c(C(C)(C)C)c1.COc1ccc(O)cc1C(C)(C)C` [BUTYLATED HYDROXYANISOLE]: the “inhibition (INH)” value in [1] stood at 91%.
With `COc1ccc(-c2cc(=O)c3c(OC)cc(O[C@@H]4O[C@H](CO[C@H]5OC[C@@H](O)[C@H](O)[C@H]5O)[C@@H](O)[C@H](O)[C@H]4O)cc3o2)cc1`, the result in series [2] and in series [4] was inactive. The “inhibition (INH)” value in [3] was determined as 78%.
On to `CC(=O)Oc1ccccc1C(=O)O`, for which the inhibition in series [5] turned out to be 52.1%.
With `COc1ccc2cc([C@H](C)C(=O)O)ccc2c1`, the inhibition in series [6] was 58%.
VITAMIN E: the “inhibition (INH)” value in [7] is 7%.
Consider `Cc1cc(C(C)(C)C)c(O)c(C(C)(C)C)c1` [BUTYLATED HYDROXYTOLUENE], for which the “inhibition (INH)” value in series [8] amounted to 81%.
Consider `COc1ccc(-c2cc(=O)c3c(OC)cc(O[C@@H]4O[C@H](CO[C@H]5OC[C@@H](O)[C@H](O)[C@H]5O)[C@@H](O)[C@H](O)[C@H]4O)cc3o2)cc1OC`, for which the result in series [2] and in [4] was inactive. The “inhibition (INH)” value in series [3] was determined as 98%.
In series [9], `COc1cc(/C=C/CO)c(OC)c(O[C@@H]2O[C@H](CO)[C@@H](O)[C@H](O)[C@H]2O)c1` came in with an inhibition of 9.2%. For the same molecule, the outcome in series [10] was inactive. The Activity entry in series [11] was “Not Active”.
For the molecule `CC(C)Cc1ccc(C(C)C(=O)O)cc1` (configuration not stated), in [12], the inhibition turned out to be 53.3%.
For `COc1cc(O[C@@H]2O[C@H](CO[C@H]3OC[C@@H](O)[C@H](O)[C@H]3O)[C@@H](O)[C@H](O)[C@H]2O)cc2oc(-c3ccc(O)cc3)cc(=O)c12`, the inhibition in series [13] stood at 12.5%. Further, the result in series [2] was inactive. Also, the “inhibition (INH)” value in series [3] came out at 71%.
For `CC(C)(C)c1cc(O)ccc1O` [E319], the “inhibition (INH)” value in series [14] is 90%.
With `COc1ccc(-c2cc(=O)c3c(OC)cc(O[C@@H]4O[C@H](CO[C@H]5O[C@H](C)[C@@H](O)[C@H](O)[C@H]5O)[C@@H](O)[C@H](O)[C@H]4O)cc3o2)cc1OC`, the result in [2] and in [4] was inactive. Further, in [3], the “inhibition (INH)” value was determined as 67%.
